Reference: ChEMBL document CHEMBL1121520, “Synthesis of analogues of the carboxyl protease inhibitor pepstatin. Effects of structure on inhibition of pepsin and renin” (J Med Chem, 1980)

Columns and labels:
Pepsin A [1] = target: Pepsin A (Sus scrofa, UniProt P00791); assay: Pepsin inhibition was measured using the synthetic heptapeptide substrate Phe-Gly-His-Phe-(N02)-Phe-Ala- Phe-OMe
Summary of the method: (§1)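 Nitrophenylalanine-containing heptapeptide substrate hydrolysis by pepsin; run at five substrate and three inhibitor concentrations per analogue, with Ki calculated by a previously described method.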

Renin (Sus scrofa) = assay: Inhibition of renin was measured using hog kidney renin and the radiolabeled synthetic substrate, H-Ile-His-Pro-Phe-His-Leu-[14C]Leu-Val-Tyr-Ser-OH
Pepsin A [2] = target: Pepsin A (Homo sapiens, UniProt P0DJD9); assay: Pepsin inhibition using synthetic heptapeptide substrate Phe-Gly-His-Phe-(N02)-Phe-Ala- Phe-OMe; summary of the method: as §1
Chain of Pepsin A (Homo sapiens, UniProt P0DJD9) (P0DJD9 whole entry): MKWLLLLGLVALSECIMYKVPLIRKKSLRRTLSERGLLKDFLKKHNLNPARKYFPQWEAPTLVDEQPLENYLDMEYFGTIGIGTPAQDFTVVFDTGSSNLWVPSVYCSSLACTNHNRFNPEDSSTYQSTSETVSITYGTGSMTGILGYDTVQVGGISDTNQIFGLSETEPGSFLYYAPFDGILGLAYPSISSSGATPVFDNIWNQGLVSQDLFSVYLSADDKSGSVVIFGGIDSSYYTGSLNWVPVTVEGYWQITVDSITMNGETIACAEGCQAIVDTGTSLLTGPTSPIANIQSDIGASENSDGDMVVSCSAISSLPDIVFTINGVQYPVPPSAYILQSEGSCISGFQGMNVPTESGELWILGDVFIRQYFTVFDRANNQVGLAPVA

Chain of Pepsin A (Sus scrofa, UniProt P00791) (P00791 whole entry): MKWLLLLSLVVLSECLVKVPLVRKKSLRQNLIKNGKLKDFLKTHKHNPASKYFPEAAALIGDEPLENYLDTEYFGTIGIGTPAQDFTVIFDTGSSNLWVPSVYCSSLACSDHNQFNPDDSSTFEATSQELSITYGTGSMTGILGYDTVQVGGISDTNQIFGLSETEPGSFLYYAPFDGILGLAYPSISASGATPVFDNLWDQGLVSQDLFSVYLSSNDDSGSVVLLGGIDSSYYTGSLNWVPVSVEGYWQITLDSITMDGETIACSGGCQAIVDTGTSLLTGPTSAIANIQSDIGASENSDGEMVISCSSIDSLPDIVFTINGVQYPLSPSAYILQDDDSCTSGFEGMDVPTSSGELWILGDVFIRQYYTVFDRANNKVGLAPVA

**Q.** For CC(C)CC(=O)N[C@@H](C(=O)N[C@@H](CC(C)C)C(O)CC(N)=O)C(C)C (stereo partly drawn), which Ki (Pepsin A [1]) is on record?
**A.** Its Ki is about 1000 nM.

**Q.** What about the IC50 (Renin (Sus scrofa)) of the same compound?
**A.** Its IC50 is over 330000 nM.

**Q.** With CC(C)CCNC(=O)[C@@H](C)NC(=O)C[C@H](O)C(CC(C)C)NC(=O)CC(C)C (stereo partly drawn) as the compound, how does the Ki (Pepsin A [1]) read?
**A.** Its Ki is 350 nM.

**Q.** And the IC50 (Renin (Sus scrofa))?
**A.** The IC50 was over 330000 nM.

**Q.** How did the Ki (Pepsin A [1]) turn out when CC(C)CCNC(=O)[C@H](C)NC(=O)C[C@H](O)C(CC(C)C)NC(=O)[C@H](NC(=O)CC(C)C)C(C)C (stereo partly drawn) was run?
**A.** Its Ki is 1.1 nM.

**Q.** Which Ki (Pepsin A [1]) does the source give for CC(C)CC(=O)N[C@@H](C(=O)N[C@@H](C(=O)NC(CC(C)C)[C@@H](O)CC(=O)N[C@H](C)C(=O)NC(CC(C)C)[C@@H](O)CO)C(C)C)C(C)C (stereo partly drawn) here?
**A.** Its Ki is 0.0457 nM.

**Q.** Which Ki (Pepsin A [1]) does the source give for CC(C)CCNC(=O)[C@H](C)NC(=O)C[C@H](O)NC(C(=O)[C@H](NC(=O)CC(C)C)C(C)C)c1ccccc1 (stereo partly drawn) here?
**A.** The Ki was 0.9 nM.

**Q.** With CC(C)CCNC(=O)[C@H](C)NC(=O)C[C@@H](O)C(CC(C)C)NC(=O)[C@H](NC(=O)CC(C)C)C(C)C (stereo partly drawn) as the compound, how does the Ki (Pepsin A [2]) read?
**A.** Its Ki is 3000 nM.
